# Assay outcomes from PubChem BioAssay.
# Shown are actives, neighbours in structure and some others; about 2.3% of the full set was active somewhere.
# RORa activator – activators of orphan receptor RORA, primary screen, cell-based, luminescence. Nuclear receptor ROR-alpha (Homo sapiens), P35398. 65,000 compounds, 1.5% hits. CHO-K1 Gal4-RORA LBD luciferase reporter; percent increase over mock-subtracted basal signal. activation, % at 10 µM;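 active means activation above the mean of all tested compounds plus 3 SD, cut at about 49% in these data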;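 further: 0% = DMSO-treated RORA cells and 100% = added signal equal to DMSO minus mock-transfected cells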
# SF1 activator – activators of human SF-1, primary screen, cell-based, CHO-K1, Gal4-SF-1 LBD, luciferase luminescence; Steroidogenic factor 1 (Homo sapiens), Q13285; CHO-K1 Gal4-SF-1 LBD luciferase reporter; % increase over DMSO SF-1-specific signal; activation, % at 10 µM; 65,000 compounds, 1.9% hits;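 active means activation above the mean activation of all tested compounds plus 3 SD, cut at about 50% in these data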
#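 Material: Transient Gal4-SF-1 LBD reporter, CHO-K1 | Input: 4,000 cells/well | Dosing: One dose, 10 µM compound, 1% DMSO | Incubation: 20 h compound treatment, 37 °C | Detection: SteadyLite luciferase luminescence | Evaluation: Percent activation relative to DMSO median and mock-transfected background | Benchmarks: DMSO-treated SF-1-transfected cells as negative, DMSO-treated mock-transfected cells lacking SF-1 as background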
# MT1-MMP txn act – MT1-MMP promoter reporter activation – cell-based, luciferase luminescence, primary screen; HT1080 MT1-MMP promoter luciferase reporter, overnight; hits give high values; activation factor at 10 µM; 86,000 compounds, 0.16% hits;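 active means activation factor of at least 2 for MT1-MMP transcription at 10 µM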
# JNK3 inh – JNK3 kinase activity inhibitors, primary screen, biochemical, human, purified enzyme | Mitogen-activated protein kinase 10 (Homo sapiens), P53779 | inhibition, % at 8 µM | 60,000 compounds, 0.61% hits | HTS | AID 746, 2007; in the data active means inhibition above about 17%;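 further: 0% = DMSO and 100% = reference inhibitor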
# An asterisk follows results filed as active; nt = not tested or not shown.
SMILES,RORa activator,SF1 activator,MT1-MMP txn act,JNK3 inh
c1ccc2cc3cc4ccccc4cc3cc2c1,nt,nt,1.8,nt
Cc1ccc(-n2c(O)c(C=Nc3ccccc3N)c(=O)[nH]c2=O)cc1C,55.4*,45.8,1.1,-7.4
Cn1ncnc2c(=O)n(C)c(=O)nc1-2,-97.5,-96.5,nt,60.1*
Cc1ccc(-n2c(O)c(C=NCc3cccnc3)c(=O)[nH]c2=O)cc1C,9.8,8.1,1.2,4.3
